For test [1], the target named is T1, Cholecystokinin receptor type A (Rattus norvegicus, UniProt P30551).
T1 sequence (P30551 whole entry): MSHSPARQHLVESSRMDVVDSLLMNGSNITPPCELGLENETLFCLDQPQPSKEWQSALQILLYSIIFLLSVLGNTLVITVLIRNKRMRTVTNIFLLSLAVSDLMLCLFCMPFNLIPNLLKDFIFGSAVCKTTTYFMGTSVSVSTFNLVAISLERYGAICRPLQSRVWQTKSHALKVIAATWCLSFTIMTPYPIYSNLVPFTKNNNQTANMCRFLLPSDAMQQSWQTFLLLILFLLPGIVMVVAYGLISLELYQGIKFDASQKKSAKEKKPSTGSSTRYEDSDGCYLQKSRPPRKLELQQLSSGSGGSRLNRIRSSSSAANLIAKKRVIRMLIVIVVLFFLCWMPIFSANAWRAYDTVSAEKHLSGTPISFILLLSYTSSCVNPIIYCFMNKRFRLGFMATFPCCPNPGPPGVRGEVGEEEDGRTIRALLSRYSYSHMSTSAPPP
Description: Half-maximal inhibition of [125I]CCK-33 binding to cholecystokinin A receptor from rat pancreatic tissue.

A short description of test [2]: Ratio of IC50 CCK(pancreas)/ IC50BZD (brain). The class given is functional.
Test [3] concerns the target GABA-A receptor; anion channel. Description: Inhibition of [3H]flunitrazepam binding to GABA-A benzodiazepine receptor of guinea brain. More on the design: species or system Cavia porcellus.
In test [4] the target is T1, Cholecystokinin receptor type A. Description: Half-maximal inhibition of [125I]CCK-8 binding to cholecystokinin receptor from rat pancreatic tissue.
The test system of test [5] is Mus musculus. The test can be described thus: Ability to antagonize CCK-8 inhibition of charcoal meal gastric emptying in mice, after oral administration. In kind it is functional. The following applies: Stomach. In outline: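 Mice dosed orally with test compound at one or more dose levels (N ≥ 10/dose) 1 h before CCK-8 (80 μg/kg, sc). CCK-8 given 5 min before a charcoal meal. Gastric emptying measured 5 min after the meal.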

Test [6] addresses GABA-A receptor; anion channel. Description: Inhibition of [3H]diazepam binding to GABA-A benzodiazepine receptor of rat brain.
A short description of test [7]: Ratio of IC50 CCK (pancreas)/ IC50 BZD (brain). The class given is functional.

Where only a bound is given, the exact number is not on record here.

The values below come from ChEMBL document CHEMBL1124015, “Methods for drug discovery: development of potent, selective, orally effective cholecystokinin antagonists” (J Med Chem, 1988).

In the case of `CN1C(=O)[C@H](N)N=C(c2ccccc2)c2ccccc21`, the values for the IC50 in test [1] and in test [3] were more than 100000 nM and 8500 nM, respectively. In addition, the Ratio in test [2] is listed as more than 11.

`CN1C(=O)[C@@H](N)N=C(c2ccccc2)c2ccccc21`: the 50% inhibitory concentration (IC50) – broadly, the concentration needed to halve the response being measured – in test [3] was more than 100000 nM.

With `CN1C(=O)[C@@H](NC(=O)/C=C/c2ccccc2)N=C(c2ccccc2)c2ccccc21`, in test [4], the IC50 was found to be 0.3 nM.

On to `CC(C)CCC(=O)N[C@H]1N=C(c2ccccc2)c2ccccc2N(C)C1=O`, for which the IC50 in test [4] came to 780 nM.

As for `CN1C(=O)[C@H](NC(=O)C2CCCCC2)N=C(c2ccccc2)c2ccccc21`, in test [4], the IC50 is more than 10000 nM.

With `CN1C(=O)[C@H](NC(=O)c2ccc(Br)cc2)N=C(c2ccccc2)c2ccccc21`, in test [2], the Ratio turned out to be 0.05. For the same compound, the concentration for half-maximal inhibition (IC50) in test [3] was 15000 nM.

In the case of `CN1C(=O)[C@@H](NC(=O)c2ccc(Br)cc2)N=C(c2ccccc2)c2ccccc21`, the half-inhibitory concentration (IC50) in test [1] was 2.9 nM; in test [3], more than 100000 nM. Also, in test [5], the ED50 (usually the midpoint of the dose-response relation) was 0.4 mg/kg. Moreover, in test [2], the Ratio is given as less than 1e-05.

Turning to `O=C(NC1N=C(c2ccccc2)c2ccccc2NC1=O)c1cc2ccccc2[nH]1` (centres undefined), the IC50 in test [1] is 4.7 nM; in test [6], more than 100000 nM. In test [5], this compound returned an ED50 of 0.4 mg/kg. Also, the Ratio in test [7] is less than 4.7e-05.

`CN1C(=O)C(NC(=O)c2ccc(Cl)cc2)N=C(c2ccccc2F)c2ccccc21` (centres undefined) returned an IC50 in test [1] of 2.3 nM. This compound had a 50% effective dose (ED50) in test [5] of 0.2 mg/kg.

In turn, `O=C(O)CN1C(=O)C(NC(=O)c2cc3ccccc3[nH]2)N=C(c2ccccc2)c2ccccc21` (centres undefined) showed an IC50 in test [1] of 1.4 nM. The same compound gave an ED50 in test [5] of 0.5 mg/kg.

Regarding `CN1C(=O)C(NC(=O)c2cc3ccccc3n2C)N=C(c2ccccc2)c2ccccc21` (centres undefined), the IC50 was 1.4 nM in test [1] and more than 100000 nM in test [3]. Further, the ED50 in test [5] came out at 1.9 mg/kg.

In test [4], `CN1C(=O)C(N)N=C(c2ccccc2F)c2ccccc21` (centres undefined) returned an IC50 of 57000 nM.

In test [1], `O=C(NC1N=C(c2ccccc2F)c2ccccc2NC1=O)c1ccc(Cl)cc1` (centres undefined) yielded an IC50 of 6 nM. Besides, it took a dose of 1.4 mg/kg to reach the 50% effect level in test [5] (ED50).

`CN1C(=O)C(NC(=O)c2ccc(Cl)cc2N)N=C(c2ccccc2)c2ccccc21` (centres undefined) had an IC50 in test [4] of 9 nM.

`CN1C(=O)C(NC(=O)[C@H](Cc2ccccc2)NC(=O)OC(C)(C)C)N=C(c2ccccc2F)c2ccccc21` (some centres undefined): the IC50 in test [4] was found to be 340 nM.

`CCOC(=O)CN1C(=O)C(NC(=O)c2ccccc2Cl)N=C(c2ccccc2F)c2ccccc21` (centres undefined): the concentration for half-maximal inhibition (IC50) in test [4] was more than 30000 nM.

In turn, `CCOC(=O)CN1C(=O)C(NC=O)N=C(c2ccccc2)c2ccccc21` (centres undefined) came in with an IC50 in test [4] of more than 100000 nM.

As for `CN1C(=O)CN=C(c2ccccc2)c2ccccc21`, the IC50 amounted to 24600 nM in test [1] and 65 nM in test [6]. Further, in test [2], the Ratio was found to be 378.

For `O=C1CN=C(c2ccccc2Cl)c2cc([N+](=O)[O-])ccc2N1` [CLONAZEPAM], the IC50 in test [1] is more than 100000 nM. For the same compound, the Ratio in test [2] is more than 58000.

In the case of `CN1C(=O)CN=C(c2ccccc2F)c2ccccc21` [RO-054520], the IC50 in test [1] came out at 42000 nM; in test [6], 24 nM. In addition, the Ratio in test [2] is given as 1750.
